By IC50 is commonly meant the concentration that inhibits the measured activity by half.

IC50 data for six compounds are collected here from ChEMBL document CHEMBL1157465, “Design, synthesis, and biological evaluation of novel 3-aryl-4-(1H-indole-3yl)-1,5-dihydro-2H-pyrrole-2-ones as vascular endothelial growth factor receptor (VEGF-R) inhibitors” (J Med Chem, 2008).

Experiment [1] concerns the target Vascular endothelial growth factor receptor 2 (Homo sapiens, UniProt P35968). In words: Inhibition of human recombinant VEGFR2. In short, it runs like this: (§1)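 Recombinant human tyrosine kinases (EPHB4, TIE2, VEGF-R2, VEGF-R3), expressed in Sf9 insect cells as GST- or His-fusions, with poly(Glu,Tyr) 4:1 as substrate. Conditions: 1 µM [γ-33P]ATP, pH 7.5 HEPES buffer with Mg/Mn, DTT and vanadate, 30 °C for 80 min, 1% DMSO. Ten concentrations were tested and IC50 came from scintillation counting of incorporated 33P.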

The target in experiment [2] is T1, Serine/threonine-protein kinase PLK4 (Homo sapiens, UniProt O00444).
T1 sequence (O00444 whole entry): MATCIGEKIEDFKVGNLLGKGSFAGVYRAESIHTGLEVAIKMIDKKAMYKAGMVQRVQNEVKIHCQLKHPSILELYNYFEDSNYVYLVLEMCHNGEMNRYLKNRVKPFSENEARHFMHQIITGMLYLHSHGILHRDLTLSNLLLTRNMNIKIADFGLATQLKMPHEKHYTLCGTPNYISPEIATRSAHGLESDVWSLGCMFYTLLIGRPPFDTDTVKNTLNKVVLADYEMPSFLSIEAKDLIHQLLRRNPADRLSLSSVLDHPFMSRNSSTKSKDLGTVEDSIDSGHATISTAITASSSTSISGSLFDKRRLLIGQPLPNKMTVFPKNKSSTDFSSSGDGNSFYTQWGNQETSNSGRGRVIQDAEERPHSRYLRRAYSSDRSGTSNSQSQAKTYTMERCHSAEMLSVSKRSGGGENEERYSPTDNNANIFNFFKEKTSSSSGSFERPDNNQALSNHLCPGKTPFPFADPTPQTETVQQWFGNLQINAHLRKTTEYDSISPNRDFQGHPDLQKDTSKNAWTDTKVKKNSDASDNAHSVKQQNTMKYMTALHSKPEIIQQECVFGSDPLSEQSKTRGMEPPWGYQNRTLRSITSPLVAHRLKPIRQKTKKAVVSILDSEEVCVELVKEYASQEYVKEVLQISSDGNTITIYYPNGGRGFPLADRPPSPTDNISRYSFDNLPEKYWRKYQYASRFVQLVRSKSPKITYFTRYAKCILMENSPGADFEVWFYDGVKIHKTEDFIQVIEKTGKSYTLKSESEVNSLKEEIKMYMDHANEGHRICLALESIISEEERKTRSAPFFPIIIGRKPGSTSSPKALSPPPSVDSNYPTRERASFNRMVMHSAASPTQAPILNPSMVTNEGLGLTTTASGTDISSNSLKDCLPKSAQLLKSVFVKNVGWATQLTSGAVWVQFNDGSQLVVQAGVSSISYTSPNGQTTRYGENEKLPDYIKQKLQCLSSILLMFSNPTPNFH
Description: Inhibition of human recombinant SAK. The procedure, abridged: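 Human kinase expressed from cDNA in Sf9 cells (baculovirus) as GST- or His-tagged protein, affinity-purified. 10 compound concentrations, 1% DMSO final, 30 °C for 80 min. Stopped with H₃PO₄, 33P incorporation counted, IC50 derived.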

Experiment [3] has as its target Vascular endothelial growth factor receptor 3 (Homo sapiens, UniProt P35916). Description: Inhibition of human recombinant VEGFR3. The procedure, abridged:
as §1

For a further experiment, the target named is T2, Aurora kinase A (Homo sapiens, UniProt O14965).
T2 sequence (O14965 whole entry): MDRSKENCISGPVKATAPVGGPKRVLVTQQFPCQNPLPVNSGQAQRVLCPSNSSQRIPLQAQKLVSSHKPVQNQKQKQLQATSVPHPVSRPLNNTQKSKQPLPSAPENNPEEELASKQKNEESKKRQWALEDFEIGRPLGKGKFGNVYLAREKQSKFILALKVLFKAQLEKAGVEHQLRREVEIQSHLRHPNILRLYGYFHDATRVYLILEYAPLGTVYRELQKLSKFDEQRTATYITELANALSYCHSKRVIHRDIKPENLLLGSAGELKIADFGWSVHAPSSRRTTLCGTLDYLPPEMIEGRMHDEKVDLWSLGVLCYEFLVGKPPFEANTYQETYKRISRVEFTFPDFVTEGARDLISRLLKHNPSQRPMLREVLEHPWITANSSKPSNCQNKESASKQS
Description: Inhibition of human recombinant Aurora A. The procedure, abridged:
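Aurora-A or Aurora-B, human cDNA expressed in Sf9 cells as tagged recombinant protein, phosphorylating Tetra(LRRWSLG). Reactions used 60 mM HEPES pH 7.5, Mg2+/Mn2+ (3 mM each), 1.2 mM DTT, vanadate and 1 µM [γ-33P]ATP, ran 80 min at 30 °C and were stopped with 2% H3PO4.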

Chain of Vascular endothelial growth factor receptor 3 (P35916 whole entry): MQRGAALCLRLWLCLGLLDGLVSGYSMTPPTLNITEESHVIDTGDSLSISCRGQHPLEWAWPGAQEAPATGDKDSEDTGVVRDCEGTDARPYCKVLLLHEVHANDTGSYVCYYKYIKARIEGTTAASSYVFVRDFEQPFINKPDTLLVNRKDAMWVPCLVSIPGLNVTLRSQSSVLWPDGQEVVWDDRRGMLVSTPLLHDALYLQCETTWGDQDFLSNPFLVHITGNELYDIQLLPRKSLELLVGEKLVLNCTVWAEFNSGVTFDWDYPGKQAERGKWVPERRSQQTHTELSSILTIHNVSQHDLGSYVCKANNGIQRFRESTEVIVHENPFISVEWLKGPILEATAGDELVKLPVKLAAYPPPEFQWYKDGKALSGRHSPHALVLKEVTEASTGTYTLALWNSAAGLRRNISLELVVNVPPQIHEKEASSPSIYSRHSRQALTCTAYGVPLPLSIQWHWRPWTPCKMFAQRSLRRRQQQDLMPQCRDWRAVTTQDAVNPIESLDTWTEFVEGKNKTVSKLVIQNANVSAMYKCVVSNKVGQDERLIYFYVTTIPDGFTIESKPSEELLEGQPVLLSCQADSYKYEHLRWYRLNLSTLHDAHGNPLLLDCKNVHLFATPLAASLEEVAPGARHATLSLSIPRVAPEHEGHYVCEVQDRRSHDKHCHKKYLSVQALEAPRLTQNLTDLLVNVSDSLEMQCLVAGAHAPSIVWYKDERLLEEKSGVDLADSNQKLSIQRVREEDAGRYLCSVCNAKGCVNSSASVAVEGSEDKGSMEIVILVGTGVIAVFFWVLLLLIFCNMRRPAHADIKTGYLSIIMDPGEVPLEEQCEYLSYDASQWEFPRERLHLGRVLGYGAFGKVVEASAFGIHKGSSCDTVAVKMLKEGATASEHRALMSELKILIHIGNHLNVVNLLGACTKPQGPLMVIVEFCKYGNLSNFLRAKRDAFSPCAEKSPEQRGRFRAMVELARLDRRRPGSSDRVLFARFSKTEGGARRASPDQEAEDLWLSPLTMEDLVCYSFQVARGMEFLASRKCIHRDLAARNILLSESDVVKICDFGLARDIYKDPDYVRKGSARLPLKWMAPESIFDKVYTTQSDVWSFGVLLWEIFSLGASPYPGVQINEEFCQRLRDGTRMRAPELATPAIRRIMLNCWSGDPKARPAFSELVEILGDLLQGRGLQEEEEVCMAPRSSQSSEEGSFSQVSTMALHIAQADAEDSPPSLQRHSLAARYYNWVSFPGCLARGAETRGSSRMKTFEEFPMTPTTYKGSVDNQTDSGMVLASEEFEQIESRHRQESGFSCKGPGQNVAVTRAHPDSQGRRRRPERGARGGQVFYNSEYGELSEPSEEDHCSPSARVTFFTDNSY
Chain of Vascular endothelial growth factor receptor 2 (P35968 whole entry, the tested form may be a part): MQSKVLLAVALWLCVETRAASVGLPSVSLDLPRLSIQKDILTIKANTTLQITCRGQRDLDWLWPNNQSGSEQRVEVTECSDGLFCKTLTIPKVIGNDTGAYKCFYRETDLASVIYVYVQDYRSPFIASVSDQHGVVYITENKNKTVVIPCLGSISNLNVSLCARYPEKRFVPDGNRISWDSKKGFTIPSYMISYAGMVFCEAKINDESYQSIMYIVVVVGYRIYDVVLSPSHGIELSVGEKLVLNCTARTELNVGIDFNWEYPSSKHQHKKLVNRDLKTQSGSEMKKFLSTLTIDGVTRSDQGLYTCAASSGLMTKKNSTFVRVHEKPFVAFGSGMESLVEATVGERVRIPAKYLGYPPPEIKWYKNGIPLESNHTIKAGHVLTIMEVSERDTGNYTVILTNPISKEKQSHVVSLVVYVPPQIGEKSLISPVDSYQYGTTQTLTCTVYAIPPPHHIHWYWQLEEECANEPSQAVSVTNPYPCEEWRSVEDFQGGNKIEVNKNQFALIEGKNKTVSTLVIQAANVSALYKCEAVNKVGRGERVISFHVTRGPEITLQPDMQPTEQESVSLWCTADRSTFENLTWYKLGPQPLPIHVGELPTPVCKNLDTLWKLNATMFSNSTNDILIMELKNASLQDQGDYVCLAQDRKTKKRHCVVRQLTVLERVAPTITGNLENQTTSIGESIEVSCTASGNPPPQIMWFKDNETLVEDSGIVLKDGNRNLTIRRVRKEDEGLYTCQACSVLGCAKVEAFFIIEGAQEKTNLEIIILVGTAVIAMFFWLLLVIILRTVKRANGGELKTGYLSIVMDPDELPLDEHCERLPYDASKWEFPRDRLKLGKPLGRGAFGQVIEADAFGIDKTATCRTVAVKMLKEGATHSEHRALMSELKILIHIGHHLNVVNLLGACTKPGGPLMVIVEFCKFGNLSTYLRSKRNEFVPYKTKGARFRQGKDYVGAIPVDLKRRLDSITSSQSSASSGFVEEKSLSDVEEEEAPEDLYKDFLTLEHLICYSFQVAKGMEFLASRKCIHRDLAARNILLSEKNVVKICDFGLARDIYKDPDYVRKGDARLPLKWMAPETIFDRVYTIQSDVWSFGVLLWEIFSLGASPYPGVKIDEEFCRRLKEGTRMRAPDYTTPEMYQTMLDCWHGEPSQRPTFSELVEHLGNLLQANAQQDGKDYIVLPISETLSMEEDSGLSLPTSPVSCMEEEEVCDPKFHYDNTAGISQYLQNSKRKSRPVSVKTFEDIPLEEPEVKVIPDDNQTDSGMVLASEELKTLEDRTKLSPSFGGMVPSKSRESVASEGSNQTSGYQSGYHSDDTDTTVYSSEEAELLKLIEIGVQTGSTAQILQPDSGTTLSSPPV

Turning to `COc1cc(C2=C(c3cn(CC(O)CO)c4ccccc34)CNC2=O)cc(OC)c1OC` (centres undefined), the IC50 in experiment [1] was 4.2 µM; in experiment [2], 16 µM; in experiment [3], 2.5 µM; on Aurora kinase A, 47 µM.
Regarding `COc1cc(C2=C(c3cn(C)c4ccccc34)C(=O)NC2)cc(OC)c1OC`, the IC50 is 15 µM in experiment [1], 9.2 µM in experiment [2], 11 µM in experiment [3] and 3.2 µM on Aurora kinase A.
As to `COc1cc(C2=C(c3c[nH]c4ccccc34)CNC2=O)cc(OC)c1OC`, the IC50 in experiment [1] stood at 0.031 µM; in experiment [2], 10 µM; in experiment [3], 0.037 µM; on Aurora kinase A, 16 µM.
As for `COc1cc(C2=C(c3c[nH]c4ccccc34)C(=O)NC2)cc(OC)c1OC`, the IC50 was 11 µM in experiment [1], 7.7 µM in experiment [2], 9.4 µM in experiment [3] and 3.2 µM on Aurora kinase A.
As to `COc1ccc(C2=C(c3c[nH]c4ccccc34)C(=O)NC2)cc1`, the IC50 in experiment [1] is 13 µM; in experiment [2], 12 µM; in experiment [3], 8.7 µM; at Aurora kinase A it was 16 µM.
For `COc1cc(C2=C(c3cn(COC(C)(C)C)c4ccccc34)CNC2=O)cc(OC)c1OC`, the IC50 in experiment [1] is 4.4 µM; in experiment [2], 28 µM; in experiment [3], 4.8 µM; on Aurora kinase A, 30 µM.
